# Compounds with a hit are over-represented: about 0.83% of the library has one in this group of screens.
# OXTR ag – human OXTR agonism; 0.32% of 320,000 active; P30559; activation, % at 3 µM; CHO-OTR cells, Fluo-8 calcium fluorescence; normalized: DMSO 0%, oxytocin 100%;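 active means activation above the mean of all tested compounds plus 3 SD, cutoff set per screening run, cut at about 20% in these data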;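 further: peak over basal fluorescence ratio from a 100 s FLIPR kinetic read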
# OXTR potentiator – potentiates the human oxytocin receptor response. CHO-OTR cells, Fluo-8 calcium fluorescence, potentiator mode; 0% = oxytocin EC15, 100% = EC100. 0.061% of 320,000 active. AID 2445. activation, % at 3 µM;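 active means activation above that plate's cutoff, the mean activation of tested compounds plus 3 SD, cut at about 6.6% in these data, passing the limit was not always enough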;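 further: 100% uses oxytocin at 75 nM as the full agonist control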
#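 Assay system: CHO cell line stably expressing human OTR | Also added: Oxytocin at about EC15, sub-maximal agonist stimulus | Times: Compound 6 min at room temperature before oxytocin, 100 s read | Measured by: Fluo-8 intracellular calcium fluorescence, ex 470-495, em 515-575 nm | Controls: EC15 oxytocin alone as 0%, 75 nM oxytocin as 100%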
# CRFBP-R2 agonist – CRF-BP/CRF-R2 complex agonism; HEK293 CRF-R2/CRF-BP, calcium dye fluorescence (FLIPR); percent of saturating CRF peptide response; activation, % at 13.2 µM; 0.46% of 350,000 active;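 active means activation of at least 50%, plus an integration ratio under a set limit after plate pattern correction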;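 further: plate controls were neutral control wells without compound for no effect and CRF at EC100 for full effect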
# TRPN1 ag – activates the zebrafish TRPN1 channel; HEK293 zebrafish TRPN1-YFP, Fluo-8 calcium fluorescence; 100% = response to 87 µM carbachol; activation, % at 3 µM; 0.18% of 220,000 active; AID 1424;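 active means activation above its plate's cutoff, the mean activation of test wells on that plate plus 3 SD, cut at about 19% in these data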;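 further: 0% = DMSO alone and 100% = 87 µM carbachol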
#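 System: zebrafish TRPN1-YFP in HEK293 cells / Dosing: 3 µM single point / Timing: dye loading 1 h at 37 °C, then 30 min room temperature / Signal: Fluo-8 calcium fluorescence, excitation 470-495 nm, emission 515-575 nm / Read-out basis: percent activation from peak over basal fluorescence ratio, control-normalized / Control set: high carbachol 87 µM, low DMSO alone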
# TRPML3 agonist – activates the human TRPML3 channel | Q8TDD5 | HEK293 TRPML3-YFP, Fluo-8 calcium fluorescence; 100% = the carbachol control signal | activation, % at 3 µM | 0.29% of 220,000 active;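 active means activation above its plate's cutoff, the mean activation of the plate's test wells plus 3 SD, cut at about 12% in these data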;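 further: 0% = DMSO only wells and 100% = carbachol wells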
#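 Test system: HEK293 cells stably carrying human TRPML3-YFP; Doses: single dose, 3 µM final nominal compound, 0.3% DMSO final; Schedule: dye loading 1 h 37 °C then 30 min ambient, 125 s read; Technique: Fluo-8 calcium fluorescence; Benchmarks: high control carbachol 87 µM, low control DMSO.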
# V1aR counter – activates human V1a receptor in oxytocin agonist counter-screen. P37288. CHO-V1R cells, Fluo-8 calcium fluorescence, agonist mode; 0% DMSO, 100% 3 nM vasopressin. activation, % at 3 µM. 0.25% of 320,000 active. AID 2797;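 active means activation above the mean activation of all tested compounds plus 3 SD, per screening run, cut at about 20% in these data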;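 further: signal is peak over basal fluorescence ratio across a 100 second FLIPR read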
# Target sequence (P37288 whole entry, looked up): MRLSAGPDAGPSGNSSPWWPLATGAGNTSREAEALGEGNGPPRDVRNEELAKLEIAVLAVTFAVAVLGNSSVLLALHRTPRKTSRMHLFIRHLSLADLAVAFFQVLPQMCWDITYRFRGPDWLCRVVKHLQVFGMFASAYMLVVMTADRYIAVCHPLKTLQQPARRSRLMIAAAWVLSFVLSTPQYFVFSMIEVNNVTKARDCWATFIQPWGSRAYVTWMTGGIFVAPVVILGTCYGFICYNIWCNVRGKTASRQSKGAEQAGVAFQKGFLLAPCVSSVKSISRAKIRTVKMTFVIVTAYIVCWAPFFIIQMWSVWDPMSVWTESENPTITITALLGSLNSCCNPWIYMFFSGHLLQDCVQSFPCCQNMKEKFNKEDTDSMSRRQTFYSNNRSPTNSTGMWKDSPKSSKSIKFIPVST
# * marks the source's active call; other numbers are inactive results; / = no result shown.
SMILES,OXTR ag,OXTR potentiator,CRFBP-R2 agonist,TRPN1 ag,TRPML3 agonist,V1aR counter
c1cc(-c2nnc(-c3ccncc3)o2)ccn1,0.6,2.3,0.6,0.1,-0.1,0.7
CCN(CC)c1ccc2cc(C(N)=O)c(=O)oc2c1,0.4,-4.6,41.3,1.0,-0.2,0.6
Nc1ccc2c3c(cccc13)CC2,46.0*,-7.6,2.6,41.7*,19.9*,46.3*
N#C/C(=C/c1ccc(-c2ccccc2)o1)c1nc(-c2cccs2)cs1,15.7,-4.5,158.7*,3.6,2.9,10.3
CCOC(=O)Cc1csc(NC(=O)CSc2nnc(-c3ccc(NS(=O)(=O)CC)cc3)o2)n1,-0.2,-3.7,-1.0,-0.1,1.4,0.6
CC(C)Cc1ccc(C(C)C(=O)Nc2cccnc2)cc1 (configuration not stated),46.0*,-26.3,62.3*,/,/,43.0*
CCOC(=O)c1ccc(NC(=S)N2CCSC2c2ccc(Br)cc2)cc1 (configuration not stated),47.6*,-14.3,100.6*,10.5,5.7,37.3*
C[C@H]1CN([C@@H](C)CO)C(=O)CCCn2nncc2CO[C@H]1CN(C)S(=O)(=O)c1ccc(F)cc1,/,/,1.4,/,/,/
COc1cc(/C=C2/SC(=S)N(Cc3ccccc3)C2=O)cc(Cl)c1O,70.1*,-23.2,171.3*,/,/,64.6*
CN1CCN(/N=C/c2nc(-c3cccc([N+](=O)[O-])c3)n3ccccc23)CC1,-1.2,-3.9,94.5*,-0.7,0.6,0.4
COc1ccc(NC(=O)c2cc(S(=O)(=O)N3CCOCC3)ccc2C)cc1S(=O)(=O)N1CCOCC1,0.9,-2.2,-2.1,/,/,0.5
c1ccc(Nc2ccc3c4c(cccc24)CC3)cc1,0.9,-3.4,0.3,-0.7,0.0,4.2
CC(C)(C)NC(=S)NNC(=O)[C@H]1C[C@@H]1c1ccccc1,0.1,-2.5,0.0,0.3,0.9,0.1
N#C/C(=C/c1ccc(-c2ccc(S(N)(=O)=O)cc2)o1)c1nc2ccccc2s1,37.9*,-9.6,203.3*,12.9,13.7*,50.7*
Cn1ccnc1C(O)c1ccccc1 (configuration not stated),0.2,-2.0,1.8,-0.8,0.8,-0.4
O=C1N/C(=N\S(=O)(=O)c2ccccc2)S/C1=C\c1cc([N+](=O)[O-])ccc1O,25.4*,-16.8,54.8*,/,/,20.4*
COc1ccc(/C=C2\CCC(C3CCCC3)C2=O)c(OC)c1OC (configuration not stated),-0.6,-14.0,2.0,/,/,0.0
CC(=O)Oc1c(S(=O)(=O)c2ccc(C)cc2)c(C)nn1C(C)(C)C,-1.7,-8.5,0.5,1.5,2.5,-0.8
CN1CCN(CCCNC(=O)CCC(=O)N2CCOc3ccccc32)CC1,-1.0,-3.3,-4.6,/,/,0.1
CCN1C(=O)/C(=C/c2ccc(N3CCCC3)cc2)NC1=S,109.6*,-19.8,257.9*,41.9*,10.6,91.1*
COc1cc(/C=C2/SC(=S)N(Cc3ccccc3)C2=O)ccc1OCC(=O)O,-0.4,-18.5,0.3,/,/,1.8
O=c1[nH]c2cc3c(cc2cc1C(c1nnnn1C1CCCCC1)N1CCSCC1)OCCO3 (configuration not stated),1.0,-1.3,54.1*,1.1,0.8,-0.4
CCOC(=O)C1CCCN(C(=O)C2COc3ccccc3O2)C1 (configuration not stated),/,/,0.1,/,/,/
O=C(Nc1ccc(Oc2ccccc2)cc1)C1CCCN(c2ncccn2)C1 (configuration not stated),-0.9,-0.5,58.1*,1.0,0.8,-0.1
O=C(CCn1nnnc1CN1CCOCC1)N1CCC(c2ccccc2F)C1 (configuration not stated),-1.2,-13.0,0.3,/,/,-0.1
O=C(C1=C(O)C(=O)N(CCc2ccccc2)C1c1ccncc1)c1cc2ccccc2o1 (configuration not stated),0.7,-14.2,-0.2,-0.6,-0.7,1.0
N#CC(=C(O)COC(=O)CCCNC(=O)c1ccc(Cl)cc1)c1nc2ccccc2[nH]1,/,/,2.4,/,/,/
Nc1nonc1-n1nnc(C(=O)N/N=C/c2cc(Br)ccc2O)c1CNc1ccccc1,-0.2,-8.9,2.6,/,/,-0.5
O=c1nc(-c2ccccc2)n(-c2ccc(Cl)cc2)[nH]1,0.6,-1.6,90.5*,0.2,0.7,2.2
